Drawing on BindingDB's records for doi:10.1128/aac.00067-07 (Rutgers University, 2007), this text covers IC50 for one molecule.

Values after ≈ are worked out from the molar mass of the structure shown.

Test [1] concerns the target 1,3-beta-glucan synthase (Pichia kudriavzevii, UniProt Q4U2W2, F655C). The experiment in a line: Inhibition of FKS1 T2080K mutant from Candida krusei 100 isolate. In a few lines: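 Glucan synthase enzyme complex isolated from posttreatment strain Ck-100. Caspofungin titrated against the enzyme. Inhibition curve fitted with a two-site competition algorithm to give IC50 in ng/ml.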

Test [2] addresses 1,3-beta-glucan synthase (Pichia kudriavzevii, UniProt Q4U2W2). As to the kind of experiment: Inhibition of FKS1 from Candida krusei 98 isolate. In a few lines:
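Glucan synthase enzyme complex isolated from the pretreatment clinical strain Ck-98 and titrated with the echinocandin. Inhibition curves were fitted with a sigmoidal variable-slope dose-response model to give IC50 in ng/ml.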

Chain of 1,3-beta-glucan synthase (Pichia kudriavzevii, UniProt Q4U2W2, F655C) (Q4U2W2 entry or part of it F655C): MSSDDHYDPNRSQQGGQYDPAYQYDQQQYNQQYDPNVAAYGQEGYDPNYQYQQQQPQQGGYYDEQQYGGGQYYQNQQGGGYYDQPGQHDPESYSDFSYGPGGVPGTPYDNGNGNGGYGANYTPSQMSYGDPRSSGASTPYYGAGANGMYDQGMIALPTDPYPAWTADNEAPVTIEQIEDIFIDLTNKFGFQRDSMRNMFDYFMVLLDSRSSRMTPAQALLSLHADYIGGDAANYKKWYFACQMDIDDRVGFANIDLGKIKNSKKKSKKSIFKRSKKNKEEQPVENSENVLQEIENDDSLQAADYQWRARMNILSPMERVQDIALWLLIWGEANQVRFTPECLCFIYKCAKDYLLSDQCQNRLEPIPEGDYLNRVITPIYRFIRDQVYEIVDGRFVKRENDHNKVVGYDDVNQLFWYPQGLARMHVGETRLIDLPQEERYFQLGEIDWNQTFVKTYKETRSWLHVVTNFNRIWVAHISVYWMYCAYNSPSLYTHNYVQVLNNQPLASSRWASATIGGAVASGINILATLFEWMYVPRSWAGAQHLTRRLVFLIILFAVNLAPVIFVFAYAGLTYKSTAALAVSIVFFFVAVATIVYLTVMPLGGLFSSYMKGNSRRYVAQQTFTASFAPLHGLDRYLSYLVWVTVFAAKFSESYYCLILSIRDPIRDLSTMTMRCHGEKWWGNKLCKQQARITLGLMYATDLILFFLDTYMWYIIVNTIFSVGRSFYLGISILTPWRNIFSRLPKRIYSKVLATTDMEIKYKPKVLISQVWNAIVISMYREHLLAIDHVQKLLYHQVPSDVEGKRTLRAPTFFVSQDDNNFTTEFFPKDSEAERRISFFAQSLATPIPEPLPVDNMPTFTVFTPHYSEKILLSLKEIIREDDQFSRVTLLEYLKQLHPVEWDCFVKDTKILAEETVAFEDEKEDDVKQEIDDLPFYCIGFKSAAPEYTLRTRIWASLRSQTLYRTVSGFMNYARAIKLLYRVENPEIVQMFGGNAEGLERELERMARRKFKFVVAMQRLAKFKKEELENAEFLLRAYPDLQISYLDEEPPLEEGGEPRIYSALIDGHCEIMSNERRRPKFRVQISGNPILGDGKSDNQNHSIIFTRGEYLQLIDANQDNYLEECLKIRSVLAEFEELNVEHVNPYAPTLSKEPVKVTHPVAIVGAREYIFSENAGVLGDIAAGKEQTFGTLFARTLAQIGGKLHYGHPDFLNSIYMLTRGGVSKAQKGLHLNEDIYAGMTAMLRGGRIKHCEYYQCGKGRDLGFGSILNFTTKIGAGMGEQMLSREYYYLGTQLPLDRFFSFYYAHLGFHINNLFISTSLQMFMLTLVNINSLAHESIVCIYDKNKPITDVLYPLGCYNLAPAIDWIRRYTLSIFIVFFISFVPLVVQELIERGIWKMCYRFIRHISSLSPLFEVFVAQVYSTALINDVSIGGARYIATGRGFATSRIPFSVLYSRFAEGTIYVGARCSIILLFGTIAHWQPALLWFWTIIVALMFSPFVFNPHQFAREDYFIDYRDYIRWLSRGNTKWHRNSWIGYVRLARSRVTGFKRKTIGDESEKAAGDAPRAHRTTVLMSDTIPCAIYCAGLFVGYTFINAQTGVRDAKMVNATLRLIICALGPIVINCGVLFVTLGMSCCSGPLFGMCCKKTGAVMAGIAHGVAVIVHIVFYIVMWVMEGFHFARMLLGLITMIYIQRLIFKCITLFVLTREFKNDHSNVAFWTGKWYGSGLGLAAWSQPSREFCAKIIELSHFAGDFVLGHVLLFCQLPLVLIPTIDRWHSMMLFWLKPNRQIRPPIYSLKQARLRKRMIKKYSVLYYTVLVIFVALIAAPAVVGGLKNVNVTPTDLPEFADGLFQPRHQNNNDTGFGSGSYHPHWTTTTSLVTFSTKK
Chain of 1,3-beta-glucan synthase (Pichia kudriavzevii, UniProt Q4U2W2) (Q4U2W2 whole entry): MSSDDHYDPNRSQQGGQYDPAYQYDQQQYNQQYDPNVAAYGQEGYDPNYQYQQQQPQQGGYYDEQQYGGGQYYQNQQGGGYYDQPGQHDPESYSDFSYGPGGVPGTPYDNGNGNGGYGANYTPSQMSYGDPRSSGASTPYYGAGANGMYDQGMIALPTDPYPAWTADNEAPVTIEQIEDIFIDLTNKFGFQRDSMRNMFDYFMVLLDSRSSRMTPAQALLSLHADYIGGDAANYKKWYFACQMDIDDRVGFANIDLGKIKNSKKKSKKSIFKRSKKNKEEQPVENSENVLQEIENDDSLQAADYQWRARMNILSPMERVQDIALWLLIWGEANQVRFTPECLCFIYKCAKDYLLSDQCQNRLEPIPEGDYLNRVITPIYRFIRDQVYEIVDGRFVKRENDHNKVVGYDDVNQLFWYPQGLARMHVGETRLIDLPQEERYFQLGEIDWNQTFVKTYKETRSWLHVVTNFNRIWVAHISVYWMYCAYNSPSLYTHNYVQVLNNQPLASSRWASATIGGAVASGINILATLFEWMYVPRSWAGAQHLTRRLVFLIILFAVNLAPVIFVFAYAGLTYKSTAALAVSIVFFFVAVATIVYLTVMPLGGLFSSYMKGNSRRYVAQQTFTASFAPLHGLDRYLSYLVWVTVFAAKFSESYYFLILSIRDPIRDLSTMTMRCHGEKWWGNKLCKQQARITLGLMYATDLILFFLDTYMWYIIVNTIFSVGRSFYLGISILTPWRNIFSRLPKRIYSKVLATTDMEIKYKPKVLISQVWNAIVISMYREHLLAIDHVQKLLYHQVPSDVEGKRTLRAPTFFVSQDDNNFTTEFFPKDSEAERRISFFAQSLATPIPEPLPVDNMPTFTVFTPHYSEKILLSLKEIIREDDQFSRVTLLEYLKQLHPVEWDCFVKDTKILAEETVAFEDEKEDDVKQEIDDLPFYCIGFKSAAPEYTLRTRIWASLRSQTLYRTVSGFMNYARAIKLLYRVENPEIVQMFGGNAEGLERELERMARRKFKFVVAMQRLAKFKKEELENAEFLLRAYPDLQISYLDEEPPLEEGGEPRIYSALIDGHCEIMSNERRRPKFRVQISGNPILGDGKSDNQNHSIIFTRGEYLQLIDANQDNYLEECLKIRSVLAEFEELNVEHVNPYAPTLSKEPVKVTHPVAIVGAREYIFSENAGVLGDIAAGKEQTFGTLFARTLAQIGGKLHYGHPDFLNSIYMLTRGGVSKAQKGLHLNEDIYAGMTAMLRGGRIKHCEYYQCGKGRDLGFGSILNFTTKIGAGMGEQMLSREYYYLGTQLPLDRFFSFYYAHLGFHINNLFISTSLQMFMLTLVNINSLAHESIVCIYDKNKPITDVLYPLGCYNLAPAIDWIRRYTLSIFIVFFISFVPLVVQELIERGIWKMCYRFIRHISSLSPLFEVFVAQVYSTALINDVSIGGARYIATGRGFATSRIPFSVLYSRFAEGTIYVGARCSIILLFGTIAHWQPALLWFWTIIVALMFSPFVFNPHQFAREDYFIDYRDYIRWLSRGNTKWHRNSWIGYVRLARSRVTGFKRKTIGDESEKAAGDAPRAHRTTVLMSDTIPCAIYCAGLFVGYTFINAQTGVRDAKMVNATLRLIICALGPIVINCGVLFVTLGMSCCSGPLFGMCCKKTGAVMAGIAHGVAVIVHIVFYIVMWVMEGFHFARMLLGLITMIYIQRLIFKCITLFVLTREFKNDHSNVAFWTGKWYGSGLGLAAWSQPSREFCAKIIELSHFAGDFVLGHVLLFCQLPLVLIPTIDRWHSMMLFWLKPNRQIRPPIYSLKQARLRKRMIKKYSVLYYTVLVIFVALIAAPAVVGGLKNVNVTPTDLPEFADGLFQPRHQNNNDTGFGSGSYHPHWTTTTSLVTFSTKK

On to `CCC(C)CC(C)CCCCCCCCC(=O)N[C@H]1C[C@@H](O)[C@@H](NCCN)NC(=O)[C@@H]2[C@@H](O)CCN2C(=O)[C@H]([C@H](O)CCN)NC(=O)[C@H]([C@H](O)[C@@H](O)c2ccc(O)cc2)NC(=O)[C@@H]2C[C@@H](O)CN2C(=O)[C@H]([C@@H](C)O)NC1=O` (some centres not stated) [CHEBI:474180], for which the IC50 (as a rule, the point on the concentration scale where inhibition reaches its midpoint) was found to be 3.94 µg/mL (≈ 3.61 µM) against 1,3-beta-glucan synthase [1] and 0.0068 µg/mL (≈ 0.00622 µM) on 1,3-beta-glucan synthase [2].
